Ki and Selectivity data for 27 molecules are collected here from ChEMBL document CHEMBL1134817, “Mixed kappa agonists and mu agonists/antagonists as potential pharmacotherapeutics for cocaine abuse: synthesis and opioid receptor binding affinity of N-substituted derivatives of morphinan” (Bioorg Med Chem Lett, 2001).

The target in one experiment is Mu-type opioid receptor (Cavia porcellus, UniProt P97266). Briefly: Binding affinity towards Opioid receptor mu 1 in guinea pig brain membranes using [3H]DAMGO as radioligand. Format: cell membranes, Membrane. The gist of the method:
(§1)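 Competitive displacement binding on guinea pig brain membranes. Each receptor was labelled with its own tritiated radioligand: [³H]DAMGO (μ agonist) for μ, [³H]naltrindole (δ antagonist) for δ, and [³H]U69593 (κ agonist) for κ. The method follows an earlier protocol.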

In experiment [1] the target is T1, Kappa-type opioid receptor (Cavia porcellus, UniProt P41144). In words: Binding affinity towards guinea pig Opioid receptor kappa 1 using radioligand [3H]U-69593. The gist of the method: as §1
For experiment [2], the target named is Opioid receptors; delta & kappa (Homo sapiens) (UniProt P41145+P41143). In words: Selectivity ratio of kappa opioid receptor to that of delta opioid receptor in guinea pig brain membranes. Format: cell membranes. Particulars: Cavia porcellus; target entry is the homologue from another species.
The target in experiment [3] is Opioid receptors; mu & kappa (Homo sapiens) (UniProt P41145+P35372). Briefly: Selectivity ratio of kappa opioid receptor to that of mu opioid receptor in guinea pig brain membranes. The experiment is classed as cell membranes. Particulars: Cavia porcellus; target entry is the homologue from another species.
The nature of experiment [4]: Binding affinity towards Opioid receptor delta 1 in guinea pig brain membranes using [3H]naltrindole as radioligand.
For experiment [5], the target named is T1, Kappa-type opioid receptor. Briefly: Binding affinity towards Opioid receptor kappa 1 in guinea pig brain membranes using [3H]U-69593 as radioligand. Format: cell membranes, Membrane. The gist of the method:
as §1

Chain of Opioid receptors; delta & kappa (Homo sapiens) (P41143 whole entry, looked up): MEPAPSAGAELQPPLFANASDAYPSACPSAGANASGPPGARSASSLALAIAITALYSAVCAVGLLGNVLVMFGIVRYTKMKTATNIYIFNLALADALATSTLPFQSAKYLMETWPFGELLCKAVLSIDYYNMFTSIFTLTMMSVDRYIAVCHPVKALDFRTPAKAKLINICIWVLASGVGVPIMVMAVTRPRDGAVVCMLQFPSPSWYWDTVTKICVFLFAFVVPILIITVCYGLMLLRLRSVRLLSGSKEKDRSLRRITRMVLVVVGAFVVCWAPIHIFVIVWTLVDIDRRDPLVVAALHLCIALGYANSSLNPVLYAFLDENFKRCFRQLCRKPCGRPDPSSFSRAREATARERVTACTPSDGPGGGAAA
Chain of Opioid receptors; delta & kappa (Homo sapiens) (P41145 whole entry, looked up): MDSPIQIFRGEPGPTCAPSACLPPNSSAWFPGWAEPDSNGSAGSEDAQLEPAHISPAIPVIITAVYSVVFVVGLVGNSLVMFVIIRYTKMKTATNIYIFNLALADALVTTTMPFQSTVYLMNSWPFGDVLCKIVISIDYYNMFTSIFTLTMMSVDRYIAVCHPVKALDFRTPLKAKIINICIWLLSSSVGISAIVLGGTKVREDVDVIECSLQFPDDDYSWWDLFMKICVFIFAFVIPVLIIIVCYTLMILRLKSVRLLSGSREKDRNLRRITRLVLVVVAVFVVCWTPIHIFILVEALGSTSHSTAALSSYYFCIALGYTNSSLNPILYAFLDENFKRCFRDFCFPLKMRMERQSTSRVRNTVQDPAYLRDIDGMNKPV
Chain of Mu-type opioid receptor (P97266 whole entry): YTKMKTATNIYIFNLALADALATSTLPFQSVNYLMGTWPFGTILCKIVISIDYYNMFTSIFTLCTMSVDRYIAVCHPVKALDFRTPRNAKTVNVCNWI
T1 sequence (P41144 whole entry): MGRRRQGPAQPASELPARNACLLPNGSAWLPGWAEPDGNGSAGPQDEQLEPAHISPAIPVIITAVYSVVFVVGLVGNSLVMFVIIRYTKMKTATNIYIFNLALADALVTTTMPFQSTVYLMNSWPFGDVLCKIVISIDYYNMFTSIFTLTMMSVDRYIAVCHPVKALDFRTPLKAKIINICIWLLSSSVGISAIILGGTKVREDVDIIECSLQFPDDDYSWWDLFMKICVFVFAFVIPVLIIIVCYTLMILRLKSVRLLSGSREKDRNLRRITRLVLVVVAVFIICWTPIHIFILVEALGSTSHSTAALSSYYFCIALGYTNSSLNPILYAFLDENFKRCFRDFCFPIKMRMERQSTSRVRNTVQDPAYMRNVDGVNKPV
Chain of Opioid receptors; mu & kappa (Homo sapiens) (P35372 whole entry, looked up): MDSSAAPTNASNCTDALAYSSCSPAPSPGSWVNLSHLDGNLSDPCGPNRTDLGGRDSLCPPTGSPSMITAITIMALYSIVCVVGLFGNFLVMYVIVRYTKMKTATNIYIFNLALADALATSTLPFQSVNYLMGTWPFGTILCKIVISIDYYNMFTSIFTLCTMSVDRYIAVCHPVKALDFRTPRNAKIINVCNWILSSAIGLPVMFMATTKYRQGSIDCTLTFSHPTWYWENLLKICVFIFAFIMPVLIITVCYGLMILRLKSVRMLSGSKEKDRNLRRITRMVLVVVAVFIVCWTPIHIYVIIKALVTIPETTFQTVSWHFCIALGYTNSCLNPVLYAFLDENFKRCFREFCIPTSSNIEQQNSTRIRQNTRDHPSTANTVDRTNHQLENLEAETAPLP
Chain of Opioid receptors; mu & kappa (Homo sapiens) (P41145 whole entry, looked up): as the sequence (P41145 whole entry, looked up) above

Consider `COCCN1CC[C@]23CCCC[C@H]2[C@H]1Cc1cc(O)ccc13`, for which the results for the Ki (on Mu-type opioid receptor; in experiment [1]) were 110 pM and 94 pM, respectively. Further, the values for the Selectivity in experiment [2] and in experiment [3] were 6 and 1, respectively.
In the same order, the values of `N#CCCN1CC[C@]23CCCC[C@H]2[C@H]1Cc1cc(O)ccc13` are 330 pM, 230 pM, 11 and 1.4.
In the same order, the values of `Oc1ccc2c(c1)C[C@@H]1[C@@H]3CCCC[C@]23CCN1C/C=C/I` are 4.8 pM, 37 pM, 730 and 0.13.
In turn, `Oc1ccc2c(c1)[C@@]13CCCC[C@H]1[C@@H](C2)N(CC1CC1)CC3` [CYCLORPHAN] displayed an inhibitory constant (Ki) in experiment [4] of 220 pM.
Take `O=C(CCN1CC[C@]23CCCC[C@H]2[C@H]1Cc1cc(O)ccc13)c1ccco1`: the Ki is 280 pM on Mu-type opioid receptor and 7900 pM in experiment [1]. Also, the Selectivity amounted to 5 in experiment [2] and 0.035 in experiment [3].
Take `Oc1ccc2c(c1)C[C@@H]1[C@@H]3CCCC[C@]23CCN1Cc1ccco1`: the Ki at Mu-type opioid receptor came out at 540 pM; in experiment [1], 130 pM. Further, the results for the Selectivity in experiment [2] and in experiment [3] were 65 and 4, respectively.
For the molecule `Oc1ccc2c(c1)C[C@@H]1[C@@H]3CCCCC23CCN1CC1CCCC1`, the Ki on Mu-type opioid receptor came out at 960 pM; in experiment [5] it was 210 pM. For the same molecule, the Selectivity in experiment [2] came out at 33; in experiment [3] it was 5.
Regarding `C#CCN1CC[C@]23CCCC[C@H]2[C@H]1Cc1ccc(O)cc13`, the figures for the Ki (at Mu-type opioid receptor; in experiment [1]) were 3.2 pM and 3 pM, respectively. For the same molecule, the Selectivity turned out to be 210 in experiment [2] and 1 in experiment [3].
As to `CC(C)CN1CC[C@]23CCCC[C@H]2[C@H]1Cc1cc(O)ccc13`, the values for the Ki (on Mu-type opioid receptor; in experiment [5]) were 540 pM and 160 pM, respectively. Also, the Selectivity in experiment [2] amounted to 35; in experiment [3] it was 3.
For `Oc1ccc2c(c1)C[C@@H]1[C@@H]3CCCC[C@]23CCN1CCC(O)c1ccccc1` (some centres undefined), the values for the Ki (at Mu-type opioid receptor; in experiment [1]) were 21000 pM and 57000 pM, respectively. The Selectivity in experiment [2] amounted to 2; in experiment [3] it was 0.4.
Consider `Oc1ccc2c(c1)C[C@@H]1[C@@H]3CCCC[C@]23CCN1CCC(O)c1cccs1` (some centres undefined), for which the Ki on Mu-type opioid receptor stood at 4100 pM; in experiment [1], 25000 pM. Also, the results for the Selectivity in experiment [2] and in experiment [3] were 4 and 0.2, respectively.
`Oc1ccc2c(c1)C[C@@H]1[C@@H]3CCCCC23CCN1CC1CCCCC1`: the inhibition constant (Ki) was determined as 18000 pM on Mu-type opioid receptor and 1500 pM in experiment [5]. For the same molecule, the Selectivity in experiment [2] was determined as 46; in experiment [3], 12.
Take `Oc1ccc2c(c1)C[C@@H]1[C@@H]3CCCC[C@]23CCN1CCc1ccccc1`: the Ki on Mu-type opioid receptor worked out at 120 pM; in experiment [1] it was 1300 pM. Moreover, the Selectivity in experiment [2] is 2; in experiment [3], 0.092.
For the molecule `Oc1ccc2c(c1)C[C@@H]1[C@@H]3CCCC[C@]23CCN1CCCF`, the results for the Ki (at Mu-type opioid receptor; in experiment [5]) were 180 pM and 83 pM, respectively. The values for the Selectivity in experiment [2] and in experiment [3] were 10 and 2, respectively.
On to `CCOCCN1CC[C@]23CCCC[C@H]2[C@H]1Cc1cc(O)ccc13`, for which the results for the Ki (on Mu-type opioid receptor; in experiment [5]) were 260 pM and 330 pM, respectively. Also, the results for the Selectivity in experiment [2] and in experiment [3] were 16 and 0.8, respectively.
On to `O=C(CCN1CC[C@]23CCCC[C@H]2[C@H]1Cc1cc(O)ccc13)c1ccccc1`, for which the Ki at Mu-type opioid receptor came out at 430 pM; in experiment [1], 9900 pM. Also, the Selectivity in experiment [2] stood at 2; in experiment [3], 0.04.
Regarding `Oc1ccc2c(c1)C[C@@H]1[C@@H]3CCCC[C@]23CCN1CC=CI`, the Ki on Mu-type opioid receptor turned out to be 420 pM; in experiment [1], 650 pM. Also, the Selectivity in experiment [2] amounted to 51; in experiment [3] it was 0.6.
In the same order, the values of `Oc1ccc2c(c1)C[C@@H]1[C@@H]3CCCCC23CCN1Cc1cccs1` are 1500 pM, 320 pM, 160 and 5.
In the same order, the values of `Oc1ccc2c(c1)C[C@@H]1[C@@H]3CCCC[C@]23CCN1CCC(O)c1ccco1` (some centres undefined) are 4200 pM, 12000 pM, 2 and 0.35.
Take `Oc1ccc2c(c1)[C@@]13CCCC[C@H]1[C@@H](C2)N(CC1CCC1)CC3` [BUTORPHAN]: the Ki worked out at 70 pM in experiment [5] and 1300 pM in experiment [4]. Also, the Selectivity is 18 in experiment [2] and 2 in experiment [3].
For `Oc1ccc2c(c1)C[C@@H]1[C@@H]3CCCC[C@]23CCN1Cc1ccccc1`, the Ki on Mu-type opioid receptor stood at 20000 pM; in experiment [1], 1900 pM. Further, the Selectivity in experiment [2] came to 220; in experiment [3], 11.
In the same order, the values of `Oc1ccc2c(c1)C[C@@H]1[C@@H]3CCCC[C@]23CCN1CCOc1ccccc1` are 920 pM, 15000 pM, 2 and 0.06.
Consider `Oc1ccc2c(c1)C[C@@H]1[C@@H]3CCCC[C@]23CCN1CCC(F)(F)F`, for which the Ki is 2300 pM at Mu-type opioid receptor and 1300 pM in experiment [1]. Moreover, the Selectivity in experiment [2] came out at 21; in experiment [3] it was 2.
In the same order, the values of `N#CCCCN1CC[C@]23CCCC[C@H]2[C@H]1Cc1cc(O)ccc13` are 160 pM, 380 pM, 8 and 0.42.
For the molecule `C=CCN1CC[C@]23CCCC[C@H]2[C@H]1Cc1cc(O)ccc13`, the Ki is 340 pM on Mu-type opioid receptor and 160 pM in experiment [1]. For the same molecule, the Selectivity in experiment [2] came to 26; in experiment [3], 2.
As for `O=C(CCN1CC[C@]23CCCC[C@H]2[C@H]1Cc1cc(O)ccc13)c1cccs1`, the Ki at Mu-type opioid receptor was 270 pM; in experiment [1], 4500 pM. For the same molecule, the Selectivity amounted to 2 in experiment [2] and 0.06 in experiment [3].
Consider `CN1CC[C@]23CCCC[C@H]2[C@H]1Cc1ccc(O)cc13` [LEVORPHANOL], for which the figures for the Selectivity in experiment [2] and in experiment [3] were 2 and 0.09, respectively. In experiment [4], the Ki worked out at 4200 pM.
